In ChEMBL document CHEMBL3045352, “Papyracillic acid, a phytotoxic 1,6-dioxaspiro[4,4]nonene produced by Ascochyta agropyrina Var. nana, a potential mycoherbicide for Elytrigia repens biocontrol” (J Agric Food Chem, 2009):
Calls of active or inactive are those of the source. No cut-off for these calls is given here.

What was measured:
Format in all cases: functional, organism-based
Elymus repens [1] = experiment: Mycoherbicidal activity against Elymus repens (couch grass) assessed as decrease in length of necrotic lesions at 1 mg/ml by leaf-disk puncture assay
How it was run: (§1)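 Leaf disk-puncture bioassay on leaves of host and nonhost plants. Compound was applied at 1 mg/mL, and necrosis was read 3 days post-application. Each bioassay was run twice with at least three replicates. Error bars are standard error, and means were compared by Fisher's LSD.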

Cirsium arvense [2] = experiment: Mycoherbicidal activity against Cirsium arvense (Canada thistle) assessed as decrease in length of necrotic lesions at 1 mg/ml by leaf-disk puncture assay; how it was run: as §1
Trifolium pratense = experiment: Mycoherbicidal activity against Trifolium pratense (red clover) assessed as decrease in length of necrotic lesions at 1 mg/ml by leaf-disk puncture assay; how it was run: as §1
Rumex confertus = experiment: Mycoherbicidal activity against Rumex confertus (Asian dock) assessed as decrease in length of necrotic lesions at 1 mg/ml by leaf-disk puncture assay; how it was run: as §1
Chenopodium album = experiment: Mycoherbicidal activity against Chenopodium album assessed as decrease in length of necrotic lesions at 1 mg/ml by leaf-disk puncture assay; how it was run: as §1
Cannabis sativa = experiment: Mycoherbicidal activity against Cannabis sativa (hemp) assessed as decrease in length of necrotic lesions at 1 mg/ml by leaf disk puncture assay; how it was run: as §1
Elymus repens [3] = experiment: Mycoherbicidal activity against Elymus repens (couch grass) assessed as decrease in length of necrotic lesions at 0.5 mg/ml by leaf-disk puncture assay
How it was run: (§2)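 Dose-response leaf disk-puncture on E. repens and C. arvense leaves. Concentrations ran from 0.06 to 2 mg/mL (0.6-20 μg/disk), and necrotic symptoms were scored 2 days post-application. Each bioassay was run twice with at least three replicates. Means were compared by Fisher's LSD.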

Candida tropicalis [4] = experiment: Antimicrobial activity against Candida tropicalis assessed as growth inhibition at 6.25 ug/disk
How it was run: (§3)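 Paper-disk assay against C. tropicalis, X. campestris and B. subtilis. Standard testing used 50 μg per disk. For concentration dependence, doses ran from 1.5 to 100 μg/disk. Each bioassay was run twice with at least three replicates. Means were compared by Fisher's LSD.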

Sonchus arvensis = experiment: Mycoherbicidal activity against Sonchus arvensis (field sow-thistle) assessed as decrease in length of necrotic lesions at 1 mg/ml by leaf-disk puncture assay; how it was run: as §1
Taraxacum officinale = experiment: Mycoherbicidal activity against Taraxacum officinale (dandelion) assessed as decrease in length of necrotic lesions at 1 mg/ml by leaf-disk puncture assay; how it was run: as §1
Cirsium arvense [5] = experiment: Mycoherbicidal activity against Cirsium arvense (Canada thistle) assessed as decrease in length of necrotic lesions at 0.5 mg/ml by leaf-disk puncture assay; how it was run: as §2
Bacillus subtilis [6] = experiment: Antimicrobial activity against Bacillus subtilis assessed as zone of lysis at 6.25 ug/disk; how it was run: as §3
Xanthomonas campestris [7] = experiment: Antimicrobial activity against Xanthomonas campestris assessed as zone of lysis at 6.25 ug/disk; how it was run: as §3
Phleum pratense = experiment: Mycoherbicidal activity against Phleum pratense (timothy grass) assessed as decrease in length of necrotic lesions at 1 mg/ml by leaf-disk puncture assay; how it was run: as §1
Rosa pendulina = experiment: Mycoherbicidal activity against Rosa pendulina assessed as decrease in length of necrotic lesions at 1 mg/ml by leaf-disk puncture assay; how it was run: as §1
Hordeum vulgare = experiment: Mycoherbicidal activity against Hordeum vulgare (barley) assessed as decrease in length of necrotic lesions at 1 mg/ml by leaf-disk puncture assay; how it was run: as §1
Bacillus subtilis [8] = experiment: Antimicrobial activity against Bacillus subtilis assessed as zone of lysis at 50 ug/disk; how it was run: as §3
Xanthomonas campestris [9] = experiment: Antimicrobial activity against Xanthomonas campestris assessed as zone of lysis at 50 ug/disk; how it was run: as §3
Candida tropicalis [10] = experiment: Antimicrobial activity against Candida tropicalis assessed as growth inhibition at 50 ug/disk; how it was run: as §3

Structure (SMILES)	Activity (Elymus repens [1])	Activity (Cirsium arvense [2])	Activity (Bacillus subtilis [8])	Activity (Xanthomonas campestris [9])	also measured
COC1=CC(=O)O/C1=C(\COC(C)=O)C(C)C(C)=O (stereo unspecified)	Active	Active			
C=C1[C@H](C)[C@](C)(O)O[C@]12OC(=O)C=C2OC	Active	Active			Activity (Trifolium pratense): Active; Activity (Rumex confertus): Active; Activity (Chenopodium album): Active; Activity (Cannabis sativa): inactive; Activity (Elymus repens [3]): Active; growth inhibition (GI) (Candida tropicalis [4]): Active; Activity (Sonchus arvensis): Active; Activity (Taraxacum officinale): Active; Activity (Cirsium arvense [5]): Active; Activity (Bacillus subtilis [6]): Active; Activity (Xanthomonas campestris [7]): Active; Activity (Phleum pratense): Active; Activity (Rosa pendulina): Active; Activity (Hordeum vulgare): Active
COC1=CC(=O)O/C1=C(/COC(C)=O)C(C)C(C)=O (stereo unspecified)	Active		Active	Active	
C=C(C(=O)/C(=C\C(=O)OC)OC)C(C)C(C)=O (stereo unspecified)		Active			
C=C1[C@H](C)[C@](C)(OC)O[C@]12OC(=O)C=C2OC	Active	Active	Active	Active	growth inhibition (GI) (Candida tropicalis [10]): Active
C=C(C(C)C(C)=O)C1(OC(C)=O)OC(=O)C=C1OC (stereo unspecified)	Active	Active	Active	Active	
